Test results as given in ChEMBL document CHEMBL3853352, “Anti-tubercular activities of 5,6,7,8-tetrahydrobenzo[4,5]thieno[2,3-d]pyrimidin-4-amine analogues endowed with high activity toward non-replicative Mycobacterium tuberculosis” (Bioorg Med Chem, 2016).
Values after ≈ are worked out from the molar mass of the structure shown.

How the values were obtained:
[1] = Inhibition of Mycobacterium tuberculosis ADH assessed as decrease in conversion of L-alanine to pyruvate by measuring NADH by spectrophotometry; design: species or system Mycobacterium tuberculosis H37Rv
Outline: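 Mtb L-AlaDH oxidative deamination of L-alanine to pyruvate at 37 °C. NADH formation read at 340 nm. Compounds tested from 25 µM to 0.5 µM. Background read from the reaction mixture without enzyme. IC50 values calculated from the concentration series.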

[2] = system: Mycobacterium tuberculosis; test: Antimycobacterial activity against dormant stage of Mycobacterium tuberculosis H37Rv assessed as reduction in bacterial growth under nutrient starved conditions at 10 ug/ml for 7 days measured after 28 days; format: functional
Outline: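 H37Rv grown in 7H9/OADC, washed twice and resuspended in PBS, then held in sealed bottles at 37 °C for 6 weeks. Starved cultures exposed to compound at 10 ug/ml for 7 days. Cells diluted 10-fold serially to 10^-6 in 7H9/OADC and plated in triplicate. Incubated 28 days at 37 °C without agitation; wells with visible growth scored positive and MPN calculated.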

[3] = system: Mycobacterium tuberculosis; test: Antimycobacterial activity against Mycobacterium tuberculosis H37Rv after 7 days by MABA; format: functional; conditions: 168 h
Outline: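 M. tuberculosis H37Rv inoculum taken from fresh LJ medium, resuspended in 7H9-S (7H9, 0.1% casitone, 0.5% glycerol, OADC), adjusted to McFarland No. 1 and diluted 1:20. Serial two-fold drug dilutions in 7H9-S, with growth and sterile controls. Incubated 7 days at 37 °C in normal atmosphere, then alamar blue added and incubated overnight. MIC = lowest concentration preventing the blue-to-pink change.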

[4] = biological target: T1, L-lysine-epsilon aminotransferase (Mycobacterium tuberculosis) (UniProt P9WQ77); test: Inhibition of Mycobacterium tuberculosis LAT at 25 uM
T1 sequence (whole entry): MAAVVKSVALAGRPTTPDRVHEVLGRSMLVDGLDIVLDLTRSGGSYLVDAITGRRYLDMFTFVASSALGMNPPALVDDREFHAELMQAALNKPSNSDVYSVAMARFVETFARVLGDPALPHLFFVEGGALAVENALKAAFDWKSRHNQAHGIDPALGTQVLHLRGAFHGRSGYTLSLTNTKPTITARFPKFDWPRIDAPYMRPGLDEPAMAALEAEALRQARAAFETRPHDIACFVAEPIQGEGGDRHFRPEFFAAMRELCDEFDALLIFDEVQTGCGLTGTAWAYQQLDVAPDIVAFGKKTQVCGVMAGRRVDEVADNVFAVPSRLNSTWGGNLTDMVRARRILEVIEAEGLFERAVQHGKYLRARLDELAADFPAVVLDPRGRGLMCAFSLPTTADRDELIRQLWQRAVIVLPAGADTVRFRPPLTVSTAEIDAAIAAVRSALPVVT

[5] = system: Mycobacterium tuberculosis H37Rv; test: Inhibition of Mycobacterium tuberculosis ADH assessed as decrease in conversion of L-alanine to pyruvate at 25 uM by measuring NADH by spectrophotometry
[6] = Cytotoxicity against mouse RAW264.7 cells assessed as inhibition of cell proliferation at 50 ug/ml after 48 hrs by MTT assay; format: toxicity
Outline: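 RAW 264.7 mouse macrophages grown in RPMI with 10% FBS and penicillin/streptomycin, then seeded at about 5000 cells/well on poly-L-lysine-coated plates. Pre-incubated 24 h at 37 °C, 5% CO2, then exposed to compound for 48 h. MTT (0.5 mg/ml) added for 3 h and formazan read at 595 nm.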

Compound	IC50 [1]	fold change (FC) [2]	MIC [3]	inhibition [4]	inhibition [5]	inhibition at 48 h, 50 ug/ml [6]
Cc1ccc(C)c(Nc2nc(-c3ccccc3)nc3sc4c(c23)CCCC4)c1	5.82 µM	>1	2.02 µM (≈ 0.779 µg/mL)	< 50%	50%	3.23%
c1ccc(Nc2nc(-c3ccccc3)nc3sc4c(c23)CCCC4)cc1	11.4 µM	>1	4.36 µM (≈ 1.56 µg/mL)	< 50%	50%	7.15%
CCc1nc(Nc2ccc(F)cc2)c2c3c(sc2n1)CCCC3	6.05 µM	>1	38.2 µM (≈ 12.5 µg/mL)	< 50%	50%	14%
Cc1ccc(Nc2nc(C3CC3)nc3sc4c(c23)CCCC4)cc1	13.4 µM		74.5 µM (≈ 25 µg/mL)	< 50%	50%	16.2%
CCc1nc(Nc2cc(C)ccc2C)c2c3c(sc2n1)CCCC3	> 25 µM		74.1 µM (≈ 25 µg/mL)	< 50%		29.9%
CCc1nc(NCc2ccccc2)c2c3c(sc2n1)CCCC3	6.03 µM	>1	38.6 µM (≈ 12.5 µg/mL)	< 50%	50%	7.05%
CCc1nc(Nc2ccc(Br)cc2)c2c3c(sc2n1)CCCC3	6.54 µM	>1	32.2 µM (≈ 12.5 µg/mL)	< 50%	50%	12.6%
c1ccc(CCNc2nc(-c3ccccc3)nc3sc4c(c23)CCCC4)cc1	5.6 µM	>1	64.8 µM (≈ 25 µg/mL)	< 50%	50%	24.6%
Cc1ccc(Nc2nc(C3CC3)nc3sc4c(c23)CCCC4)c(C)c1	9 µM	>1	71.5 µM (≈ 25 µg/mL)	< 50%	50%	23.9%
CCc1nc(Nc2ccc(C)cc2)c2c3c(sc2n1)CCCC3	3.26 µM	>1	77.3 µM (≈ 25 µg/mL)	< 50%	50%	15.6%
Brc1ccc(Nc2nc(C3CC3)nc3sc4c(c23)CCCC4)cc1	8.93 µM	>1	15.6 µM (≈ 6.25 µg/mL)	< 50%	50%	33.4%
CCc1nc(Nc2ccccc2)c2c3c(sc2n1)CCCC3	15.1 µM	>1	20.2 µM (≈ 6.25 µg/mL)	< 50%	50%	7.82%
CCc1nc(Nc2ccc(C)cc2C)c2c3c(sc2n1)CCCC3	7.41 µM	>1	74.1 µM (≈ 25 µg/mL)	< 50%	50%	9.65%
Fc1ccc(Nc2nc(C3CC3)nc3sc4c(c23)CCCC4)cc1	8.91 µM	>1	36.8 µM (≈ 12.5 µg/mL)	< 50%		4.82%
c1ccc(CNc2nc(C3CC3)nc3sc4c(c23)CCCC4)cc1	4.23 µM	>1	18.6 µM (≈ 6.25 µg/mL)	< 50%	50%	23.1%
CCc1nc(Nc2ccc(Cl)cc2)c2c3c(sc2n1)CCCC3	4.94 µM	>1	18.2 µM (≈ 6.25 µg/mL)	< 50%	50%	15.6%
CC[C@@H](CO)NCCN[C@@H](CC)CO [ETHAMBUTOL]	> 25 µM		7.64 µM (≈ 1.56 µg/mL)			

Compound	IC50 [1]	fold change (FC) [2]	MIC [3]	inhibition [4]	inhibition [5]	inhibition at 48 h, 50 ug/ml [6]
Cc1ccc(Nc2nc(-c3ccccc3)nc3sc4c(c23)CCCC4)c(C)c1	9.96 µM	>1	16.2 µM (≈ 6.25 µg/mL)	< 50%	50%	7.97%
Fc1ccc(Nc2nc(-c3ccccc3)nc3sc4c(c23)CCCC4)cc1	12.2 µM		33.3 µM (≈ 12.5 µg/mL)	< 50%	50%	33.4%
Cc1cccc(C)c1Nc1nc(C2CC2)nc2sc3c(c12)CCCC3	7.55 µM	>1	17.9 µM (≈ 6.25 µg/mL)	< 50%	50%	13.5%
Cc1ccc(C)c(Nc2nc(C3CC3)nc3sc4c(c23)CCCC4)c1	2.07 µM	>1	35.8 µM (≈ 12.5 µg/mL)	< 50%	50%	16.3%
COc1ccc(Nc2nc(-c3ccccc3)nc3sc4c(c23)CCCC4)cc1	8.72 µM	>1	16.1 µM (≈ 6.25 µg/mL)	< 50%	50%	28.2%
CCc1nc(Nc2c(C)cccc2C)c2c3c(sc2n1)CCCC3	5.02 µM	>1	18.5 µM (≈ 6.25 µg/mL)	< 50%	50%	26.5%
CCc1nc(Nc2ccc(OC)cc2)c2c3c(sc2n1)CCCC3	4.68 µM	>1	73.7 µM (≈ 25 µg/mL)	< 50%	50%	15.2%
COc1c(N2C[C@@H]3CCCN[C@@H]3C2)c(F)cc2c(=O)c(C(=O)O)cn(C3CC3)c12 [MOXIFLOXACIN]	> 25 µM	2.7	1.26 µM (≈ 0.506 µg/mL)			
Cc1ccc(Nc2nc(-c3ccccc3)nc3sc4c(c23)CCCC4)cc1	7.97 µM	>1	33.6 µM (≈ 12.5 µg/mL)	< 50%	50%	41.1%
c1ccc(CNc2nc(-c3ccccc3)nc3sc4c(c23)CCCC4)cc1	9.68 µM	>1	33.6 µM (≈ 12.5 µg/mL)	< 50%	50%	26.5%
NNC(=O)c1ccncc1 [ISONIAZID]	> 25 µM	1.2	0.66 µM (≈ 0.0905 µg/mL)			12.2%
c1ccc(CCNc2nc(C3CC3)nc3sc4c(c23)CCCC4)cc1	17 µM		35.8 µM (≈ 12.5 µg/mL)	< 50%	50%	17.4%
Clc1ccc(Nc2nc(C3CC3)nc3sc4c(c23)CCCC4)cc1	11.1 µM		8.78 µM (≈ 3.12 µg/mL)	< 50%	50%	15.5%
CO[C@H]1/C=C/O[C@@]2(C)Oc3c(C)c(O)c4c(O)c(c(/C=N/N5CCN(C)CC5)c(O)c4c3C2=O)NC(=O)/C(C)=C\C=C\[C@H](C)[C@H](O)[C@@H](C)[C@@H](O)[C@@H](C)[C@H](OC(C)=O)[C@@H]1C [RIFAMPIN]	> 25 µM	2	0.23 µM (≈ 0.189 µg/mL)			9.56%
c1ccc(Nc2nc(C3CC3)nc3sc4c(c23)CCCC4)cc1	> 25 µM		9.72 µM (≈ 3.12 µg/mL)	< 50%		8.8%
COc1ccc(Nc2nc(C3CC3)nc3sc4c(c23)CCCC4)cc1	> 25 µM	>1	17.8 µM (≈ 6.25 µg/mL)	< 50%		34.4%
